Data taken from ChEMBL document CHEMBL4014339, “Discovery of 1,4-Benzodiazepine-2,5-dione (BZD) Derivatives as Dual Nucleotide Binding Oligomerization Domain Containing 1/2 (NOD1/NOD2) Antagonists Sensitizing Paclitaxel (PTX) To Suppress Lewis Lung Carcinoma (LLC) Growth in Vivo” (J Med Chem, 2017).

Target: T1, Nucleotide-binding oligomerization domain-containing protein 1 (Homo sapiens) (UniProt Q9Y239)
T1 sequence (whole entry): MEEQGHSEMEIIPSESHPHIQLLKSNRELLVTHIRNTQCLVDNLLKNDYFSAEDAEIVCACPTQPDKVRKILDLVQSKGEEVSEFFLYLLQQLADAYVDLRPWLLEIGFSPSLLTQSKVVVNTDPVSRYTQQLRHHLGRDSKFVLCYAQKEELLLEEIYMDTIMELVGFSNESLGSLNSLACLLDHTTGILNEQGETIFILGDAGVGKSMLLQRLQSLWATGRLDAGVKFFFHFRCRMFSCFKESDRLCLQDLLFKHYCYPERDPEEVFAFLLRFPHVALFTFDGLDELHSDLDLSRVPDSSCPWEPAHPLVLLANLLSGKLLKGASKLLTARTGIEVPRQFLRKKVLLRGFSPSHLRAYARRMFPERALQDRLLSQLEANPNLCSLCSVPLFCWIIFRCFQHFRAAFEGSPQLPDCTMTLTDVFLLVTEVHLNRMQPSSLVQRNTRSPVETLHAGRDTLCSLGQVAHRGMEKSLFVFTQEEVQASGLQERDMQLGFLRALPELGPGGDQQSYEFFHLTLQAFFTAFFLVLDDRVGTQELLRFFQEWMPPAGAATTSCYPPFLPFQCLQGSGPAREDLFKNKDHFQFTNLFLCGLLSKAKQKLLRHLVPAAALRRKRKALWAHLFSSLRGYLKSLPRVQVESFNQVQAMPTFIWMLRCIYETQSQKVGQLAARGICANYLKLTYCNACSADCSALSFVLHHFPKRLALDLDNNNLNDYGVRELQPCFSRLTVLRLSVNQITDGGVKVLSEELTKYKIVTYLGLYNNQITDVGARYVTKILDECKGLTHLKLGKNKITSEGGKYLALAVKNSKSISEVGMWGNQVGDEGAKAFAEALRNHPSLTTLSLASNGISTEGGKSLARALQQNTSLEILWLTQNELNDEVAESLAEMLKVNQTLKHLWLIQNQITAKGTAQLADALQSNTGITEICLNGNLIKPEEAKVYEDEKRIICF
Assay: Antagonist activity at human NOD1 expressed in HEK-Blue cells assessed as inhibition of C12-iE-DAP-stimulated cell activation at 10 uM preincubated for 3 hrs followed by C12-iE-DAP addition measured after 20 hrs by SEAP reporter gene assay
Type: cell-based
Details: not given
In short: (§1)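 HEK-Blue hNOD1 or hNOD2 cells preincubated with compound 3 h, then stimulated 20 h with C12-iE-DAP 50 ng/mL (NOD1) or MDP 100 ng/mL (NOD2); SEAP in supernatant quantified. Primary screen at 10 μM, hits repeated in triplicate; IC50 from dose-response, mean ± SD (n = 3), only for compounds reaching ≥50% inhibition at the screening concentration.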

Row | Compound | inhibition [%]
1 | COC(=O)CC[C@H]1NC(=O)c2cc(Oc3cccc(N(C)C)c3)c(NC(=O)COCc3ccccc3)cc2NC1=O | 70.4
2 | COC(=O)CC[C@H]1NC(=O)c2cc(Oc3cccc(N(C)C)c3)c(NC(=O)COCc3ccc(C(F)(F)F)cc3)cc2NC1=O | 90.7
3 | CN(C)c1cccc(Oc2cc3c(cc2NC(=O)COCc2ccc(Cl)cc2)NC(=O)[C@@H](CCC(=O)N2CCCCC2)NC3=O)c1 | 85.2
4 | COC(=O)CC[C@H]1NC(=O)c2cc(Oc3ccc(Cl)c(N(C)C)c3)c(NC(=O)COCc3ccc(Cl)cc3)cc2NC1=O | 55.1
5 | COC(=O)CC[C@H]1NC(=O)c2cc(Oc3cccc(N(C)C)c3)c(NC(=O)COCc3ccc(C(C)(C)C)cc3)cc2NC1=O | 73.3
6 | CCCCNC(=O)CC[C@H]1NC(=O)c2cc(Oc3cccc(N(C)C)c3)c(NC(=O)COCc3ccccc3)cc2NC1=O | 86
7 | COC(=O)CC[C@H]1NC(=O)c2cc(Oc3cccc(N(C)C)c3)c(NC(=O)COCc3cccc(Cl)c3)cc2NC1=O | 81.8
8 | COC(=O)CC[C@H]1NC(=O)c2cc(Oc3ccc(Cl)c(N(C)C)c3)c(NC(=O)COCc3ccccc3)cc2NC1=O | 73
9 | COC(=O)CC[C@H]1NC(=O)c2cc(Oc3cccc(N(C)C)c3)c(NC(=O)COCc3cccc(Br)c3)cc2NC1=O | 89.6
10 | CN(C)c1cccc(Oc2cc3c(cc2NC(=O)COCc2ccccc2)NC(=O)[C@@H](CCC(=O)NC2CC2)NC3=O)c1 | 57.1

Target: T2, Nucleotide-binding oligomerization domain-containing protein 2 (Homo sapiens, UniProt Q9HC29)
Assay: Antagonist activity at human NOD2 expressed in HEK-Blue cells assessed as inhibition of MDP-stimulated cell activation at 5 uM preincubated for 3 hrs followed by MDP addition measured after 20 hrs by SEAP reporter gene assay
Type: cell-based
Details: not given

T2 sequence (Q9HC29 whole entry, the tested form may be a part): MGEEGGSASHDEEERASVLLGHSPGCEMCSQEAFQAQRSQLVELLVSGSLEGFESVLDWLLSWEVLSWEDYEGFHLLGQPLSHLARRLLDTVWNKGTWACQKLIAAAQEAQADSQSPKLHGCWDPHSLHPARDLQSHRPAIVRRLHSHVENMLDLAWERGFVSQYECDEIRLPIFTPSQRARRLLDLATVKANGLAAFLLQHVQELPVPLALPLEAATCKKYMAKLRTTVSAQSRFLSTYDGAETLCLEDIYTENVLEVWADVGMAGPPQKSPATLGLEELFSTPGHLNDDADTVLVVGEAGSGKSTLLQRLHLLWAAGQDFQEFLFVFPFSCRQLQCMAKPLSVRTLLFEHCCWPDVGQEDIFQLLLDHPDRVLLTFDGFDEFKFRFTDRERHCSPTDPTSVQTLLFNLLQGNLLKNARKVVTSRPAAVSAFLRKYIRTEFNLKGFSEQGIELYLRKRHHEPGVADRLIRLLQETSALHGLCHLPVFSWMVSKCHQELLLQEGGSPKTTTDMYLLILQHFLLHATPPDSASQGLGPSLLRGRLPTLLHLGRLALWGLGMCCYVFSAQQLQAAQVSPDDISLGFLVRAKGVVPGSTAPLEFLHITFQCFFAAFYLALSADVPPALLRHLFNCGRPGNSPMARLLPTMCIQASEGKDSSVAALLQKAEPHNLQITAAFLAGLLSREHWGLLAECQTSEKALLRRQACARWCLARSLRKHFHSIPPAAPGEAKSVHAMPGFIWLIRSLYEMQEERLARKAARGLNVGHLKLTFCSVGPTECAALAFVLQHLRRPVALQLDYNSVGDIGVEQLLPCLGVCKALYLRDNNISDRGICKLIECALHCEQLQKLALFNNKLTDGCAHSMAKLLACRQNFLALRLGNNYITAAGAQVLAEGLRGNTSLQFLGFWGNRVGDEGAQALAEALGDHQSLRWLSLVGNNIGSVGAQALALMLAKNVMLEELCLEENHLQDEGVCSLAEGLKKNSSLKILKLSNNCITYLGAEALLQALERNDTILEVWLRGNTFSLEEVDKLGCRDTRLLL

Row | Compound | inhibition [%]
11 | COC(=O)CC[C@H]1NC(=O)c2cc(Oc3cccc(N(C)C)c3)c(NC(=O)COCc3ccc(C(F)(F)F)cc3)cc2NC1=O | 89
12 | CN(C)c1cccc(Oc2cc3c(cc2NC(=O)COCc2ccc(Cl)cc2)NC(=O)[C@@H](CCC(=O)N2CCCCC2)NC3=O)c1 | 91.2
13 | COC(=O)CC[C@H]1NC(=O)c2cc(Oc3ccc(Cl)c(N(C)C)c3)c(NC(=O)COCc3ccc(Cl)cc3)cc2NC1=O | 82.2
14 | COC(=O)CC[C@H]1NC(=O)c2cc(Oc3cccc(N(C)C)c3)c(NC(=O)COCc3ccc(C(C)(C)C)cc3)cc2NC1=O | 75.2
15 | CCCCNC(=O)CC[C@H]1NC(=O)c2cc(Oc3cccc(N(C)C)c3)c(NC(=O)COCc3ccccc3)cc2NC1=O | 60.5
16 | COC(=O)CC[C@H]1NC(=O)c2cc(Oc3cccc(N(C)C)c3)c(NC(=O)COCc3cccc(Cl)c3)cc2NC1=O | 71.5
17 | COC(=O)CC[C@H]1NC(=O)c2cc(Oc3ccc(Cl)c(N(C)C)c3)c(NC(=O)COCc3ccccc3)cc2NC1=O | 59.9
18 | COC(=O)CC[C@H]1NC(=O)c2cc(Oc3cccc(N(C)C)c3)c(NC(=O)COCc3cccc(Br)c3)cc2NC1=O | 65.9
19 | CN(C)c1cccc(Oc2cc3c(cc2NC(=O)COCc2ccccc2)NC(=O)[C@@H](CCC(=O)NC2CC2)NC3=O)c1 | 43.7

Target: T2, Nucleotide-binding oligomerization domain-containing protein 2
Assay: Antagonist activity at human NOD2 expressed in HEK-Blue cells assessed as inhibition of MDP-stimulated cell activation at 10 uM preincubated for 3 hrs followed by MDP addition measured after 20 hrs by SEAP reporter gene assay
Type: cell-based
Details: not given
In short: as §1

Row | Compound | inhibition [%]
20 | COC(=O)CC[C@H]1NC(=O)c2cc(Oc3cccc(N(C)C)c3)c(NC(=O)COCc3ccccc3)cc2NC1=O | 69.1
21 | COC(=O)CC[C@H]1NC(=O)c2cc(Oc3cccc(N(C)C)c3)c(NC(=O)COCc3ccc(C(F)(F)F)cc3)cc2NC1=O | 91.9
22 | CN(C)c1cccc(Oc2cc3c(cc2NC(=O)COCc2ccc(Cl)cc2)NC(=O)[C@@H](CCC(=O)N2CCCCC2)NC3=O)c1 | 96.7
23 | COC(=O)CC[C@H]1NC(=O)c2cc(Oc3ccc(Cl)c(N(C)C)c3)c(NC(=O)COCc3ccc(Cl)cc3)cc2NC1=O | 79
24 | COC(=O)CC[C@H]1NC(=O)c2cc(Oc3cccc(N(C)C)c3)c(NC(=O)COCc3ccc(C(C)(C)C)cc3)cc2NC1=O | 75.7
25 | CCCCNC(=O)CC[C@H]1NC(=O)c2cc(Oc3cccc(N(C)C)c3)c(NC(=O)COCc3ccccc3)cc2NC1=O | 71.6
26 | COC(=O)CC[C@H]1NC(=O)c2cc(Oc3cccc(N(C)C)c3)c(NC(=O)COCc3cccc(Cl)c3)cc2NC1=O | 84.1
27 | COC(=O)CC[C@H]1NC(=O)c2cc(Oc3ccc(Cl)c(N(C)C)c3)c(NC(=O)COCc3ccccc3)cc2NC1=O | 78.1
28 | COC(=O)CC[C@H]1NC(=O)c2cc(Oc3cccc(N(C)C)c3)c(NC(=O)COCc3cccc(Br)c3)cc2NC1=O | 86.7
29 | CN(C)c1cccc(Oc2cc3c(cc2NC(=O)COCc2ccccc2)NC(=O)[C@@H](CCC(=O)NC2CC2)NC3=O)c1 | 57

Target: T2, Nucleotide-binding oligomerization domain-containing protein 2
Assay: Antagonist activity at human NOD2 expressed in HEK-Blue cells assessed as inhibition of MDP-stimulated cell activation preincubated for 3 hrs followed by MDP addition measured after 20 hrs by SEAP reporter gene assay
Type: cell-based
Details: not given
In short: as §1

Row | Compound | IC50 [nM]
30 | COC(=O)CC[C@H]1NC(=O)c2cc(Oc3cccc(N(C)C)c3)c(NC(=O)COCc3ccc(C(F)(F)F)cc3)cc2NC1=O | 870
31 | CN(C)c1cccc(Oc2cc3c(cc2NC(=O)COCc2ccc(Cl)cc2)NC(=O)[C@@H](CCC(=O)N2CCCCC2)NC3=O)c1 | 900
32 | COC(=O)CC[C@H]1NC(=O)c2cc(Oc3ccc(Cl)c(N(C)C)c3)c(NC(=O)COCc3ccc(Cl)cc3)cc2NC1=O | 1020
33 | COC(=O)CC[C@H]1NC(=O)c2cc(Oc3cccc(N(C)C)c3)c(NC(=O)COCc3ccc(C(C)(C)C)cc3)cc2NC1=O | 2390
34 | CCCCNC(=O)CC[C@H]1NC(=O)c2cc(Oc3cccc(N(C)C)c3)c(NC(=O)COCc3ccccc3)cc2NC1=O | 2880
35 | COC(=O)CC[C@H]1NC(=O)c2cc(Oc3cccc(N(C)C)c3)c(NC(=O)COCc3cccc(Cl)c3)cc2NC1=O | 2080
36 | COC(=O)CC[C@H]1NC(=O)c2cc(Oc3ccc(Cl)c(N(C)C)c3)c(NC(=O)COCc3ccccc3)cc2NC1=O | 3550
37 | COC(=O)CC[C@H]1NC(=O)c2cc(Oc3cccc(N(C)C)c3)c(NC(=O)COCc3cccc(Br)c3)cc2NC1=O | 2280
38 | CN(C)c1cccc(Oc2cc3c(cc2NC(=O)COCc2ccccc2)NC(=O)[C@@H](CCC(=O)NC2CC2)NC3=O)c1 | 7140

Target: T1, Nucleotide-binding oligomerization domain-containing protein 1 (Homo sapiens)
Assay: Antagonist activity at human NOD1 expressed in HEK-blue cells assessed as inhibition of C12-iE-DAP-stimulated cell activation at 5 uM preincubated for 3 hrs followed by C12-iE-DAP addition measured after 20 hrs by SEAP reporter gene assay
Type: cell-based
Details: not given

Row | Compound | inhibition [%]
39 | COC(=O)CC[C@H]1NC(=O)c2cc(Oc3cccc(N(C)C)c3)c(NC(=O)COCc3ccc(C(F)(F)F)cc3)cc2NC1=O | 89.8
40 | CN(C)c1cccc(Oc2cc3c(cc2NC(=O)COCc2ccc(Cl)cc2)NC(=O)[C@@H](CCC(=O)N2CCCCC2)NC3=O)c1 | 82.9
41 | COC(=O)CC[C@H]1NC(=O)c2cc(Oc3ccc(Cl)c(N(C)C)c3)c(NC(=O)COCc3ccc(Cl)cc3)cc2NC1=O | 71.8
42 | COC(=O)CC[C@H]1NC(=O)c2cc(Oc3cccc(N(C)C)c3)c(NC(=O)COCc3ccc(C(C)(C)C)cc3)cc2NC1=O | 67.7
43 | CCCCNC(=O)CC[C@H]1NC(=O)c2cc(Oc3cccc(N(C)C)c3)c(NC(=O)COCc3ccccc3)cc2NC1=O | 81.8
44 | COC(=O)CC[C@H]1NC(=O)c2cc(Oc3cccc(N(C)C)c3)c(NC(=O)COCc3cccc(Cl)c3)cc2NC1=O | 76.7
45 | COC(=O)CC[C@H]1NC(=O)c2cc(Oc3ccc(Cl)c(N(C)C)c3)c(NC(=O)COCc3ccccc3)cc2NC1=O | 58.2
46 | COC(=O)CC[C@H]1NC(=O)c2cc(Oc3cccc(N(C)C)c3)c(NC(=O)COCc3cccc(Br)c3)cc2NC1=O | 82.9
47 | CN(C)c1cccc(Oc2cc3c(cc2NC(=O)COCc2ccccc2)NC(=O)[C@@H](CCC(=O)NC2CC2)NC3=O)c1 | 35.8

Tested on: not listed separately
Assay: Cytotoxicity against HEK-Blue cells by SRB assay
Type: cell-based
Details: human

Row | Compound | Activity
48 | COC(=O)CC[C@H]1NC(=O)c2cc(Oc3cccc(N(C)C)c3)c(NC(=O)COCc3ccccc3)cc2NC1=O | Non-Toxic

Target: T3, Nucleotide-binding oligomerization domain-containing protein 1 (Homo sapiens, UniProt Q9Y239)
T3 sequence (Q9Y239 whole entry): T1 sequence (whole entry)
Assay: Antagonist activity at human NOD1 expressed in HEK-blue cells assessed as inhibition of C12-iE-DAP-stimulated cell activation preincubated for 3 hrs followed by C12-iE-DAP addition measured after 20 hrs by SEAP reporter gene assay
Type: cell-based
Details: not given
In short: as §1

Row | Compound | IC50 [nM]
49 | COC(=O)CC[C@H]1NC(=O)c2cc(Oc3cccc(N(C)C)c3)c(NC(=O)COCc3ccc(C(F)(F)F)cc3)cc2NC1=O | 940
50 | CN(C)c1cccc(Oc2cc3c(cc2NC(=O)COCc2ccc(Cl)cc2)NC(=O)[C@@H](CCC(=O)N2CCCCC2)NC3=O)c1 | 1060
51 | COC(=O)CC[C@H]1NC(=O)c2cc(Oc3ccc(Cl)c(N(C)C)c3)c(NC(=O)COCc3ccc(Cl)cc3)cc2NC1=O | 1550
52 | COC(=O)CC[C@H]1NC(=O)c2cc(Oc3cccc(N(C)C)c3)c(NC(=O)COCc3ccc(C(C)(C)C)cc3)cc2NC1=O | 1960
53 | CCCCNC(=O)CC[C@H]1NC(=O)c2cc(Oc3cccc(N(C)C)c3)c(NC(=O)COCc3ccccc3)cc2NC1=O | 1290
54 | COC(=O)CC[C@H]1NC(=O)c2cc(Oc3cccc(N(C)C)c3)c(NC(=O)COCc3cccc(Cl)c3)cc2NC1=O | 1290
55 | COC(=O)CC[C@H]1NC(=O)c2cc(Oc3ccc(Cl)c(N(C)C)c3)c(NC(=O)COCc3ccccc3)cc2NC1=O | 2900
56 | COC(=O)CC[C@H]1NC(=O)c2cc(Oc3cccc(N(C)C)c3)c(NC(=O)COCc3cccc(Br)c3)cc2NC1=O | 1330
57 | CN(C)c1cccc(Oc2cc3c(cc2NC(=O)COCc2ccccc2)NC(=O)[C@@H](CCC(=O)NC2CC2)NC3=O)c1 | 8620
